One test relates to MCF7. Description: Cytotoxicity against human MCF7 cells by MTT assay. Type of test: functional, cell-based. The gist of the method: (§1)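 Human cancer cell lines obtained from ATCC. Cytotoxicity read by MTT colorimetric method.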
In a further test the test system is MDA-MB-231. Description: Cytotoxicity against human MDA-MB-231 cells by MTT assay. Type of test: functional, cell-based. The procedure, abridged:
as §1
On the technique in general: Tetrazolium dyes change colour on reduction, which living cells bring about.

The test system of another test is Ca9-22. The test can be described thus: Cytotoxicity against human Ca9-22 cells by MTT assay. It counts as functional, cell-based. The gist of the method: as §1
The test system of another test is HepG2. Description: Cytotoxicity against human HepG2 cells by MTT assay. Type of test: functional, cell-based. The gist of the method: as §1
The test system of the next test is A549. Description: Cytotoxicity against human A549 cells by MTT assay. Type of test: functional, cell-based. The gist of the method:
as §1

Test [1] is described as follows: Cytotoxicity against human Hep3B cells by MTT assay. It counts as functional, cell-based, Hep 3B2. The procedure, abridged:
as §1

Test [2] deals with RAW264.7. The test can be described thus: Antiinflammatory activity in mouse RAW264.7 cells assessed as reduction in LPS-induced COX2 protein level at 10 uM treated 5 mins before LPS challenge by Western blot analysis relative to control. Further details: scale not given: the % may be the effect or the level left. It counts as functional. The procedure, abridged: (§2)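 Murine RAW 264.7 macrophages kept in DMEM with 10% heat-inactivated FBS at 37 °C, 5% CO2. Compound added 5 min before LPS (0.01 µg/mL), then 16 h incubation. Lysates of equal protein run on SDS-PAGE and blotted. iNOS and COX-2 probed, β-actin used as loading control, ECL detection. Band IOD expressed relative to the LPS-only control. One-way ANOVA with Student-Newman-Keuls test.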
(In general: Immunoblotting shows a protein as a band on a membrane.)

In test [3] the test system is RAW264.7. Description: Antiinflammatory activity in mouse RAW264.7 cells assessed as reduction in LPS-induced iNOS protein level at 10 uM treated 5 mins before LPS challenge by Western blot analysis relative to control. Further details: scale not given: the % may be the effect or the level left. Type of test: functional. The procedure, abridged: as §2

Structures are written as SMILES. Converted amounts (≈) assume the structure as drawn.

In general, IC50 refers to the point on the concentration scale where inhibition reaches its midpoint. Regarding `C/C1=C\[C@@H]2OC(=O)[C@@H](CN(C)C)[C@@H]2CCC(C)/C=C/C/C(C(=O)O)=C/CC1` (stereo not given in full), the concentration for half-maximal inhibition (IC50) (in the test on MCF7; with MDA-MB-231; in the test on Ca9-22; in the test on HepG2; with A549; in test [1]) was more than 5 µg/mL each time.
As to `C=C(CO)[C@@H]1CC/C(C)=C/CC/C(C)=C/CC/C(C)=C/[C@@H]1O`, the IC50 (in the test with MCF7; in the test on MDA-MB-231; in the test with Ca9-22; in the test on HepG2; in the test on A549; in test [1]) was more than 5 µg/mL in each case.
For the molecule `O=C(/C=C/c1ccc(O)c(O)c1)OCCc1ccccc1` [CAFFEIC ACID PHENETHYL ESTER], the Activity was 67.2% in the test with RAW264.7 [2] and 2.5% in the test with RAW264.7 [3].
In the case of `C=C1C(=O)O[C@H]2C/C(C)=C/[C@@H](O)C/C(C)=C/CC/C(C)=C/C[C@H]12` [CRASSUMOLIDE A], the figures for the Activity in the test with RAW264.7 [2] and with RAW264.7 [3] were 50.2% and 26.8%, respectively. In addition, the IC50 with MCF7 is more than 5 µg/mL; with MDA-MB-231 it was more than 5 µg/mL; with Ca9-22 it was 3.2 µg/mL (≈ 10.1 µM); in the test with HepG2, more than 5 µg/mL; with A549 it was more than 5 µg/mL; in test [1], more than 5 µg/mL.
As to `C=C1C(=O)O[C@H]2/C=C(\C)CC/C=C(\CO)CC/C=C(\C)CC[C@@H]12` [CRASSUMOLIDE B], the IC50 (with MCF7; in the test on MDA-MB-231; with Ca9-22; in the test with HepG2; in the test with A549; in test [1]) was more than 5 µg/mL in each case.
`C=C1C(=O)O[C@H]2/C=C(\C)CC/C=C(\C(=O)OC)CC/C=C(\C)CC[C@@H]12` [CRASSUMOLIDE C]: the Activity was found to be 34.5% in the test with RAW264.7 [2] and 2.3% in the test with RAW264.7 [3]. Moreover, the IC50 with MCF7 is more than 5 µg/mL; with MDA-MB-231 it was more than 5 µg/mL; with Ca9-22 it was 1.7 µg/mL (≈ 4.94 µM); in the test on HepG2, more than 5 µg/mL; in the test with A549, more than 5 µg/mL; in test [1], more than 5 µg/mL.
`C=C1C(=O)O[C@H]2/C=C(\C)CC/C=C(\C)C/C=C/[C@](C)(O)CC[C@@H]12` [CRASSUMOLIDE D]: the IC50 (in the test with MCF7; in the test on MDA-MB-231; in the test with Ca9-22; in the test on HepG2; in the test with A549; in test [1]) was more than 5 µg/mL throughout.
Turning to `C=C(CO)[C@@H]1CC[C@@](C)(OO)/C=C/C/C(C)=C/CC/C(C)=C/[C@@H]1O` [CRASSUMOLIDE E], the IC50 (in the test with MCF7; in the test with MDA-MB-231; in the test on Ca9-22; with HepG2; in the test with A549; in test [1]) was more than 5 µg/mL in each case.
On to `C=C1C(=O)O[C@H]2/C=C(\C)C/C=C/[C@@](C)(O)CC/C=C(\C)CC[C@@H]12` [CRASSUMOLIDE F], for which the IC50 (in the test on MCF7; in the test with MDA-MB-231; in the test on Ca9-22; in the test on HepG2; in the test with A549; in test [1]) was more than 5 µg/mL in each case.
With `C=C1C(=O)O[C@H]2/C=C(\C)CC[C@H](OC(C)=O)[C@@]3(C)CC[C@H](OO3)/C(C)=C\C[C@@H]12` [DENTICULATOLIDE], the values for the Activity in the test on RAW264.7 [2] and in the test on RAW264.7 [3] were 34.3% and 10.2%, respectively. Besides, the IC50 with MCF7 was determined as 2 µg/mL (≈ 5.12 µM); in the test on MDA-MB-231, 2 µg/mL (≈ 5.12 µM); in the test with Ca9-22, 1.2 µg/mL (≈ 3.07 µM); with HepG2, 2.4 µg/mL (≈ 6.15 µM); in the test on A549, 2.3 µg/mL (≈ 5.89 µM); in test [1], 2.5 µg/mL (≈ 6.4 µM).
Regarding `COc1cccc2c1C(=O)c1c(O)c3c(c(O)c1C2=O)C[C@@](O)(C(=O)CO)C[C@@H]3O[C@H]1C[C@H](N)[C@H](O)[C@H](C)O1` [DOXORUBICIN], the IC50 in the test on MCF7 was 0.2 µg/mL (≈ 0.368 µM); in the test on MDA-MB-231, 0.2 µg/mL (≈ 0.368 µM); in the test with Ca9-22, 0.1 µg/mL (≈ 0.184 µM); with HepG2 it was 0.2 µg/mL (≈ 0.368 µM); in test [1], 0.2 µg/mL (≈ 0.368 µM).
As for `C=C1C(=O)O[C@H]2/C=C(\C)CC/C=C(/C(=O)O)CC/C=C(\C)CC[C@@H]12` [LOBOHEDLEOLIDE], the results for the Activity in the test with RAW264.7 [2] and with RAW264.7 [3] were 39.2% and 21.5%, respectively. For the same molecule, the half-maximal inhibitory concentration (IC50) is more than 5 µg/mL in the test on MCF7; more than 5 µg/mL in the test on MDA-MB-231; 2.8 µg/mL (≈ 8.47 µM) with Ca9-22; more than 5 µg/mL in the test on HepG2; 4.6 µg/mL (≈ 13.9 µM) in the test on A549; 4.7 µg/mL (≈ 14.2 µM) in test [1].

The values above are taken from ChEMBL document CHEMBL1154143, “Cytotoxic and anti-inflammatory cembranoids from the soft coral Lobophytum crassum” (J Nat Prod, 2008).
